Assay results: ChEMBL document CHEMBL1145811, “Synthesis and antibacterial activity of a novel series of acylides: 3-O-(3-pyridyl)acetylerythromycin A derivatives” (J Med Chem, 2003)
≈ marks a conversion by molar mass, not a printed value.

How the values were obtained:
Assay type in all cases: functional
[1] = tested on: Haemophilus influenzae; experiment: In vitro minimum inhibitory concentration for antibacterial activity against Haemophilus influenzae ATCC 43095 (ampicillin-susceptible strain that does not produce beta-lactamase)
In short: (§1)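 Agar dilution MIC determined by the Japan Society of Chemotherapy standard method for aerobic bacteria.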

[2] = tested on: Staphylococcus aureus; experiment: In vitro minimum inhibitory concentration for antibacterial activity against Staphylococcus aureus B1 (inducibly MLSb-resistant strain encoded by the erm(C) gene); in short: as §1
[3] = tested on: Staphylococcus aureus; experiment: In vitro minimum inhibitory concentration for antibacterial activity against Staphylococcus aureus SR138 (constitutively MLSb-resistant strain encoded by the erm(A) gene); in short: as §1
[4] = tested on: Streptococcus pneumoniae; experiment: In vitro minimum inhibitory concentration for antibacterial activity against erythromycin susceptible strain Streptococcus pneumoniae IID553
[5] = tested on: Streptococcus pneumoniae; experiment: In vitro minimum inhibitory concentration for antibacterial activity against erythromycin-susceptible strain Streptococcus pneumoniae IID553
In short: (§2)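 MIC by agar dilution following the Japan Society of Chemotherapy standard method for aerobic bacteria. S. aureus 209P-JC and S. pneumoniae IID553 are erythromycin-susceptible strains.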

[6] = tested on: Mus musculus; experiment: Effective dose in vivo, in mouse inoculated intraperitoneally with 1.47*10e3 CFU of erythromycin susceptible strain Streptococcus pneumoniae IID553; details: ip
In short: (§3)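 Mouse protection test: mice were infected intraperitoneally with erythromycin-susceptible S. aureus Smith or S. pneumoniae IID553. Compounds were given orally 1 h after inoculation.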

[7] = tested on: Streptococcus pneumoniae; experiment: In vitro minimum inhibitory concentration for antibacterial activity against Streptococcus pneumoniae 211 (MLSb-resistant strain encoded by the erm(B) gene); in short: as §1
[8] = tested on: Haemophilus influenzae; experiment: In vitro minimum inhibitory concentration for antibacterial activity against Haemophilus influenzae ATCC 33533 (ampicillin-resistant strain that produces beta-lactamase); in short: as §1
[9] = tested on: Staphylococcus aureus; experiment: In vitro minimum inhibitory concentration for antibacterial activity against erythromycin-susceptible strain Staphylococcus aureus […]; in short: as §2
[10] = tested on: Streptococcus pneumoniae; experiment: In vitro minimum inhibitory concentration for antibacterial activity against Streptococcus pneumoniae 210 (efflux-resistant strain encoded by the mef(A) gene); in short: as §1
[11] = tested on: Staphylococcus aureus; experiment: In vitro minimum inhibitory concentration for antibacterial activity against erythromycin susceptible strain Staphylococcus aureus Smith
[12] = tested on: Mus musculus; experiment: Effective dose in vivo, in mouse inoculated intraperitoneally with 5.80*10e7 CFU of erythromycin susceptible strain Staphylococcus aureus Smith; details: ip; in short: as §3

Row | SMILES | MIC [1] [µg/mL] | MIC [2] [µg/mL] | MIC [3] [µg/mL] | MIC [4] [µg/mL] | MIC [5] [µg/mL] | ED50 [6] [mg/kg] | MIC [7] [µg/mL] | MIC [8] [µg/mL] | MIC [9] [µg/mL] | MIC [10] [µg/mL] | MIC [11] [µg/mL] | ED50 [12] [mg/kg]
1 | CC[C@H]1OC(=O)[C@H](C)[C@@H](OC(=O)Cc2ccc([N+](=O)[O-])cc2)[C@H](C)[C@@H](O[C@@H]2O[C@H](C)C[C@H](N(C)C)[C@H]2O)[C@@](C)(OC)C[C@@H](C)C(=O)[C@H](C)[C@@H](O)[C@]1(C)O | 50 (≈ 66.4 µM) | 0.39 (≈ 0.518 µM) | > 100 | 0.1 (≈ 0.133 µM) | 0.2 (≈ 0.266 µM) | 39.1 | > 100 | 50 (≈ 66.4 µM) | 0.2 (≈ 0.266 µM) | 0.2 (≈ 0.266 µM) | 0.39 (≈ 0.518 µM) | 
2 | CC[C@H]1OC(=O)[C@H](C)[C@@H](OC(=O)Cc2ccccc2)[C@H](C)[C@@H](O[C@@H]2O[C@H](C)C[C@H](N(C)C)[C@H]2O)[C@@](C)(OC)C[C@@H](C)C(=O)[C@H](C)[C@@H](O)[C@]1(C)O | 100 (≈ 141 µM) | 6.25 (≈ 8.83 µM) | > 100 |  | 0.78 (≈ 1.1 µM) |  | > 100 | 100 (≈ 141 µM) | 1.56 (≈ 2.2 µM) | 0.78 (≈ 1.1 µM) |  | 
3 | CC[C@H]1OC(=O)[C@H](C)[C@@H](OC(=O)Cc2cccnc2)[C@H](C)[C@@H](OC2O[C@H](C)C[C@H](N(C)C)[C@H]2O)[C@@](C)(OC)C[C@@H](C)C2=NCCN3C(=O)O[C@@]1(C)[C@H]3[C@H]2C (stereo partly specified) | 6.25 (≈ 8.24 µM) | 0.39 (≈ 0.514 µM) | > 100 |  | 0.05 (≈ 0.0659 µM) |  | > 100 | 3.13 (≈ 4.12 µM) | 0.2 (≈ 0.264 µM) | 0.2 (≈ 0.264 µM) |  | 
4 | CC[C@H]1OC(=O)[C@H](C)[C@@H](OC(=O)Cc2cccnc2)[C@H](C)[C@@H](OC2O[C@H](C)C[C@H](N(C)C)[C@H]2O)[C@@](C)(OC)C[C@@H](C)/C(=N\O)[C@H](C)[C@H]2OC(=O)O[C@@]21C (stereo partly specified) | 3.13 (≈ 4.17 µM) | 0.39 (≈ 0.52 µM) | > 100 | 0.025 (≈ 0.0333 µM) | 0.025 (≈ 0.0333 µM) | 47.4 | > 100 | 6.25 (≈ 8.33 µM) | 0.2 (≈ 0.267 µM) | 0.1 (≈ 0.133 µM) | 0.39 (≈ 0.52 µM) | 27.6
5 | CC[C@H]1OC(=O)[C@H](C)[C@@H](OC(=O)c2cccc(OC)c2)[C@H](C)[C@@H](OC2O[C@H](C)C[C@H](N(C)C)[C@H]2O)[C@@](C)(OC)C[C@@H](C)C(=O)[C@H](C)[C@@H](O)[C@]1(C)O (stereo partly specified) | > 100 | 50 (≈ 69.1 µM) | > 100 |  | 1.56 (≈ 2.15 µM) |  | > 100 | 100 (≈ 138 µM) | 25 (≈ 34.5 µM) | 1.56 (≈ 2.15 µM) |  | 
6 | CC[C@H]1OC(=O)[C@H](C)[C@@H](OC(=O)Cc2cccnc2)[C@H](C)[C@@H](OC2O[C@H](C)C[C@H](N(C)C)[C@H]2O)[C@@](C)(O)C[C@@H](C)C(=O)[C@H](C)[C@H]2OC(=O)O[C@@]21C (stereo partly specified) | 3.13 (≈ 4.34 µM) | 0.39 (≈ 0.541 µM) | > 100 |  | 0.05 (≈ 0.0694 µM) |  | > 100 | 3.13 (≈ 4.34 µM) | 0.2 (≈ 0.277 µM) | 0.2 (≈ 0.277 µM) |  | 
7 | CC[C@H]1OC(=O)[C@H](C)[C@@H](OC(=O)Cc2cccnc2)[C@H](C)[C@@H](OC2O[C@H](C)C[C@H](N(C)C)[C@H]2O)[C@@](C)(O)C[C@@H](C)/C(=N\O)[C@H](C)[C@H]2OC(=O)O[C@@]21C (stereo partly specified) | 3.13 (≈ 4.25 µM) | 0.39 (≈ 0.53 µM) | > 100 | 0.025 (≈ 0.034 µM) | 0.025 (≈ 0.034 µM) | 142 | > 100 | 3.13 (≈ 4.25 µM) | 0.39 (≈ 0.53 µM) | 0.1 (≈ 0.136 µM) | 0.2 (≈ 0.272 µM) | 51.6
8 | CC[C@H]1OC(=O)[C@H](C)[C@@H](OC(=O)Cc2cccnc2)[C@H](C)[C@@H](OC2O[C@H](C)C[C@H](N(C)C)[C@H]2O)[C@@](C)(OC)C[C@@H](C)C(=O)[C@H](C)[C@@H](O)[C@]1(C)O (stereo partly specified) | 12.5 (≈ 17.6 µM) | 1.56 (≈ 2.2 µM) | > 100 | 0.2 (≈ 0.282 µM) | 0.39 (≈ 0.55 µM) | 40.8 | > 100 | 12.5 (≈ 17.6 µM) | 0.78 (≈ 1.1 µM) | 0.39 (≈ 0.55 µM) | 0.78 (≈ 1.1 µM) | 9.57
9 | CC[C@H]1OC(=O)[C@H](C)[C@@H](OC(=O)Cc2cccc([N+](=O)[O-])c2)[C@H](C)[C@@H](OC2O[C@H](C)C[C@H](N(C)C)[C@H]2O)[C@@](C)(OC)C[C@@H](C)C(=O)[C@H](C)[C@@H](O)[C@]1(C)O (stereo partly specified) | 25 (≈ 33.2 µM) | 0.78 (≈ 1.04 µM) | > 100 |  | 0.1 (≈ 0.133 µM) |  | > 100 | 25 (≈ 33.2 µM) | 0.2 (≈ 0.266 µM) | 0.2 (≈ 0.266 µM) |  | 
10 | CC[C@H]1OC(=O)[C@H](C)[C@@H](OC(=O)Cc2cccnc2)[C@H](C)[C@@H](OC2O[C@H](C)C[C@H](N(C)C)[C@H]2O)[C@@](C)(OC)C[C@@H](C)C(=O)[C@H](C)[C@H]2OC(=O)O[C@@]21C (stereo partly specified) | 3.13 (≈ 4.26 µM) | 0.39 (≈ 0.531 µM) | > 100 | 0.05 (≈ 0.068 µM) | 0.05 (≈ 0.068 µM) | 51.1 | > 100 | 3.13 (≈ 4.26 µM) | 0.2 (≈ 0.272 µM) | 0.2 (≈ 0.272 µM) | 0.2 (≈ 0.272 µM) | 17.5
11 | CC[C@H]1OC(=O)[C@H](C)[C@@H](OC(=O)Cc2cccnc2)[C@H](C)[C@@H](OC2O[C@H](C)C[C@H](N(C)C)[C@H]2O)[C@@](C)(OC)C[C@@H](C)C(=O)[C@H](C)[C@H]2NC(=O)O[C@@]21C (stereo partly specified) | 3.13 (≈ 4.26 µM) | 0.39 (≈ 0.531 µM) | > 100 | 0.05 (≈ 0.0681 µM) | 0.05 (≈ 0.0681 µM) | 17.5 | > 100 | 3.13 (≈ 4.26 µM) | 0.05 (≈ 0.0681 µM) | 0.1 (≈ 0.136 µM) | 0.2 (≈ 0.273 µM) | 6.99
